# Reference: ChEMBL document CHEMBL5104228, “Mechanistic insight into the repair of C8-linked pyrrolobenzodiazepine monomer-mediated DNA damage” (2022)
# Active and inactive are the calls of the source. No cut-off for these calls is given here.
# How the values were obtained:
# Caulobacter vibrioides [1] = assay: Effect on DNA damage repair in Caulobacter vibrioides expressing Gam-GFP reporter system assessed as increase in double stranded break by measuring Gam localization in cells at 25 to 50 ug/ml and measured after 2 hrs by fluorescence analysis; format: functional, organism-based; settings: dose 25-50 µg/ml
# Caulobacter vibrioides [2] = assay: Effect on DNA damage repair in Caulobacter vibrioides lacking uvrA expression assessed as decrease in cell survival rate upto 1 ug/ml and measured after 2 days by agar dilution method; format: functional, organism-based; settings: dose <= 1.0 µg/ml, time 2.0 day
# Caulobacter vibrioides [3] = assay: Induction of DNA damage in Caulobacter vibrioides assessed as increase in cell death upto 1 ug/ml and measured after 2 days by agar dilution method; format: functional, organism-based; settings: dose <= 1.0 µg/ml, time 2.0 day, DDE = dose-dependent effect
# [4] = Binding affinity to AT-rich 5'-fluoro and 3'-TAMRA tagged 5'-TAT-ATA-TAG-ATA-TTT-TTT-TAT-CTA-TAT-ATA-3' hairpin DNA (unknown origin) assessed as thermal stabilization by measuring change in melting temperature at 1 uM incubated for 3 hrs by FRET analysis
# Outline: (§1)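 Fluorophore/quencher-tagged hairpin DNA, AT-rich (Sequence 1) or GC-rich (Sequence 2), incubated with compound for 3 h or 24 h, then thermally melted. Melt curves were compared against a DNA-only control for the same sequence. Each reaction was run in triplicate.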
# Caulobacter vibrioides [5] = assay: Effect on DNA damage repair in Caulobacter vibrioides lacking alkB expression assessed as decrease in cell survival rate upto 1 ug/ml and measured after 2 days by agar dilution method; format: functional, organism-based; settings: dose <= 1.0 µg/ml, time 2.0 day
# Outline: (§2)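 Survival of Caulobacter wild type, ΔmutL and ΔalkB strains was tested across increasing drug doses. Cultures were serially diluted and spotted, and growth was scored along the dilution series. At least three independent experiments were run per strain, with mean and SEM of all repeats plotted.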
# Caulobacter vibrioides [6] = assay: Effect on DNA damage repair in Caulobacter vibrioides lacking mutL expression assessed as decrease in cell survival rate upto 1 ug/ml and measured after 2 days by agar dilution method; format: functional, organism-based; settings: dose <= 1.0 µg/ml, time 2.0 day; outline: as §2
# Caulobacter vibrioides [7] = assay: Effect on DNA damage repair in Caulobacter vibrioides expressing Gam-GFP reporter system assessed as increase in double stranded break by measuring Gam localization in cells at 2 ug/ml and measured after 2 hrs by fluorescence analysis; format: functional; settings: dose 2 µg/ml
# Outline: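 Wild-type Caulobacter carrying a Gam-GFP reporter was drug-treated and imaged by fluorescence microscopy. The readout was the percentage of cells with Gam-GFP foci, counting […] cells. Mean and SD are from three independent experiments.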
# [8] = Binding affinity to AT-rich 5'-fluoro and 3'-TAMRA tagged 5'-TAT-ATA-TAG-ATA-TTT-TTT-TAT-CTA-TAT-ATA-3' hairpin DNA(unknown origin) assessed as thermal stabilization by measuring change in melting temperature at 1 uM incubated for 24 hrs by FRET analysis; outline: as §1
# Caulobacter vibrioides [9] = assay: Effect on DNA damage repair in Caulobacter vibrioides lacking recN expression and expressing Gam-GFP reporter system assessed as fold increase in double stranded break by measuring Gam localization in cells at 2 ug/ml and measured after 2 hrs by fluorescence analysis; settings: dose 2 µg/ml
# [10] = Binding affinity to GC-rich 5'-fluoro and 3'-TAMRA tagged 5'-TAT-AGG-GAC-AGC-CCT-ATA-3' hairpin DNA (unknown origin) assessed as thermal stabilization by measuring change in melting temperature at 1 uM incubated for 3 hrs by FRET analysis; outline: as §1
# [11] = Binding affinity to GC-rich 5'-fluoro and 3'-TAMRA tagged 5'-TAT-AGG-GAC-AGC-CCT-ATA-3' hairpin DNA (unknown origin) assessed as thermal stabilization by measuring change in melting temperature at 1 uM incubated for 24 hrs by FRET analysis; outline: as §1
# Caulobacter vibrioides [12] = assay: Effect on DNA damage repair in Caulobacter vibrioides lacking addAB expression assessed as decrease in cell survival rate upto 1 ug/ml and measured after 2 days by agar dilution method; format: functional, organism-based; settings: dose <= 1.0 µg/ml, time 2.0 day
# Caulobacter vibrioides [13] = assay: Effect on DNA damage repair in Caulobacter vibrioides lacking recF expression assessed as decrease in cell survival rate upto 1 ug/ml and measured after 2 days by agar dilution method; format: functional, organism-based; settings: dose <= 1.0 µg/ml, time 2.0 day
# Caulobacter vibrioides [14] = assay: Effect on DNA damage repair in Caulobacter vibrioides lacking recO expression assessed as decrease in cell survival rate upto 1 ug/ml and measured after 2 days by agar dilution method; format: functional, organism-based; settings: dose <= 1.0 µg/ml, time 2.0 day
# Caulobacter vibrioides [15] = assay: Effect on DNA damage repair in Caulobacter vibrioides lacking recA, lexA and sidA expression assessed as decrease in cell survival rate upto 1 ug/ml and measured after 2 days by agar dilution method; format: functional, organism-based; settings: dose <= 1.0 µg/ml, time 2.0 day
# Caulobacter vibrioides [16] = assay: Effect on DNA damage repair in Caulobacter vibrioides lacking recR expression assessed as decrease in cell survival rate upto 1 ug/ml and measured after 2 days by agar dilution method; format: functional, organism-based; settings: dose <= 1.0 µg/ml, time 2.0 day
# Caulobacter vibrioides [17] = assay: Induction of DNA damage in Caulobacter vibrioides assessed as accumulation of SOS-induced YFP at 1 ug/ml incubated upto 2 hrs by fluorescence microscopy; format: functional, organism-based; settings: dose 1.0 µg/ml
# Caulobacter vibrioides [18] = assay: Effect on DNA damage repair in Caulobacter vibrioides lacking uvrA expression and expressing Gam-GFP reporter system assessed as fold increase in double stranded break by measuring Gam localization in cells at 1 ug/ml and measured after 2 hrs by fluorescence analysis; format: functional; settings: dose 1 µg/ml
# Caulobacter vibrioides [19] = assay: Effect on DNA damage repair in Caulobacter vibrioides lacking DnaE2 expression assessed as decrease in cell survival rate upto 1 ug/ml and measured after 2 days by agar dilution method; format: functional, organism-based; settings: dose <= 1.0 µg/ml, time 2.0 day
# Caulobacter vibrioides [20] = assay: Effect on DNA damage repair in Caulobacter vibrioides lacking recA expression assessed as decrease in cell survival rate upto 1 ug/ml and measured after 2 days by agar dilution method; format: functional, organism-based; settings: dose <= 1.0 µg/ml, time 2.0 day
# Caulobacter vibrioides [21] = assay: Effect on DNA damage repair in Caulobacter vibrioides lacking recN expression assessed as decrease in cell survival rate upto 1 ug/ml and measured after 2 days by agar dilution method; format: functional, organism-based; settings: dose <= 1.0 µg/ml, time 2.0 day
# Caulobacter vibrioides [22] = assay: Induction of DNA damage in Caulobacter vibrioides assessed as accumulation of SOS-induced YFP at 0.5 ug/ml incubated upto 2 hrs by fluorescence microscopy; format: functional, organism-based; settings: dose 0.5 µg/ml
# Caulobacter vibrioides [23] = assay: Effect on DNA damage repair in Caulobacter vibrioides lacking uvrA expression and expressing Gam-GFP reporter system assessed as fold increase in double stranded break by measuring Gam localization in cells at 0.5 ug/ml and measured after 2 hrs by fluorescence analysis; format: functional; settings: dose 0.5 µg/ml
# Caulobacter vibrioides [24] = assay: Effect on DNA damage repair in Caulobacter vibrioides expressing Gam-GFP reporter system assessed as increase in double stranded break by measuring Gam localization in cells at 0.5 ug/ml and measured after 2 hrs by fluorescence analysis; format: functional; settings: dose 0.5 µg/ml
# Outline: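 Wild-type Caulobacter carrying a Gam-GFP reporter; after drug treatment, cells imaged by fluorescence microscopy and percentage of cells with Gam-GFP foci scored ([…] cells). Three independent experiments; mean and SD reported.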
# Caulobacter vibrioides [25] = assay: Effect on DNA damage repair in Caulobacter vibrioides lacking recN expression and expressing Gam-GFP reporter system assessed as fold increase in double stranded break by measuring Gam localization in cells at 0.5 ug/ml and measured after 2 hrs by fluorescence analysis; settings: dose 0.5 µg/ml
# Caulobacter vibrioides [26] = assay: Effect on DNA damage repair in Caulobacter vibrioides assessed as fold change as increase in rifampicin resistance colonies at 2 ug/ml incubated for 0.5 hrs followed by culture in new media and treated with rifampicin and measured after 48 hrs by colony formation assay; format: functional; settings: dose 2 µg/ml
# Outline: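 Caulobacter cells exposed to drug; rifampicin-resistant colony counts expressed as fold change relative to untreated control (no DNA damage). Three independent experiments; mean and SD reported.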
Compound,Activity (Caulobacter vibrioides [2]),Activity (Caulobacter vibrioides [3]),ΔTm [4],Activity (Caulobacter vibrioides [5]),Activity (Caulobacter vibrioides [6]),ΔTm [8],ΔTm [10],ΔTm [11],Activity (Caulobacter vibrioides [12]),Activity (Caulobacter vibrioides [13]),Activity (Caulobacter vibrioides [14]),Activity (Caulobacter vibrioides [15]),Activity (Caulobacter vibrioides [16]),Activity (Caulobacter vibrioides [19]),Activity (Caulobacter vibrioides [20]),Activity (Caulobacter vibrioides [21]),Activity (Caulobacter vibrioides [22]),Activity (Caulobacter vibrioides [23]),Activity (Caulobacter vibrioides [24]),fold change (FC) (Caulobacter vibrioides [25]),further results
CCn1cc(C(=O)O)c(=O)c2cc(F)c(N3CCNCC3)cc21,Active,–,–,–,–,–,–,–,–,–,–,–,–,–,–,–,–,–,–,–,Activity (Caulobacter vibrioides [1]): Active
COC(=O)c1cc(-c2ccc(NC(=O)c3cc(NC(=O)CCCOc4cc5c(cc4OC)C(=O)N4CCC[C@H]4C=N5)cn3C)cc2)cn1C,Active,Dde,15.7 °C,Active,Active,18.5 °C,16.3 °C,17.4 °C,Active,Active,Active,Active,Active,Active,Active,Active,–,–,–,–,Activity (Caulobacter vibrioides [7]): 5%; fold change (FC) (Caulobacter vibrioides [9]): 2; Activity (Caulobacter vibrioides [17]): Active; Activity (Caulobacter vibrioides [18]): 40%
COC(=O)c1cc(NC(=O)c2cc(NC(=O)CCCOc3cc4c(cc3OC)C(=O)N3CCC[C@H]3C=N4)cn2C)cn1C,–,–,18.9 °C,–,–,21.1 °C,18.6 °C,19.2 °C,–,–,–,–,–,–,–,–,–,–,–,–,–
COC(=O)c1cc2cc(NC(=O)c3cc(NC(=O)CCCOc4cc5c(cc4OC)C(=O)N4CCC[C@H]4C=N5)cn3C)ccc2s1,Active,Dde,14 °C,Active,Active,15.6 °C,15.6 °C,15.9 °C,Active,Active,Active,Active,Active,Active,Active,Active,Active,56%,5%,2,–
COS(C)(=O)=O,Active,–,–,–,–,–,–,–,–,–,–,–,–,–,–,–,–,–,–,–,–
CO[C@@]12[C@H](COC(N)=O)C3=C(C(=O)C(C)=C(N)C3=O)N1C[C@@H]1N[C@@H]12 [MITOMYCIN],–,Dde,12.6 °C,Active,Active,12.8 °C,11.5 °C,11.8 °C,–,–,–,–,–,–,Active,–,Active,10%,5%,2,fold change (FC) (Caulobacter vibrioides [26]): 2.5
